From ChEMBL document CHEMBL1155221, “Identification of novel indanylsulfonamide guanylhydrazones as potent 5-HT6 serotonin receptor antagonists” (J Med Chem, 2009) come the findings set out here.

Test [1] addresses T1, 5-hydroxytryptamine receptor 6 (Homo sapiens, UniProt P50406). The test is described as follows: Displacement of [3H]LSD from human recombinant 5HT6 receptor expressed in HEK293 cells after 60 mins by liquid scintillation counting. Type of test: cell-based. The essentials: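 Competition binding on membranes from HEK-293 cells expressing recombinant human 5-HT6 receptor, with [3H]-LSD as radioligand. […] Values are mean ± SEM of three experiments.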

For test [2], the target named is T1, 5-hydroxytryptamine receptor 6. Briefly: Antagonist activity at human 5HT6 receptor expressed in HEK293F cells assessed as inhibition of 5-HT-stimulated cAMP production after 30 mins by HTRF assay. Type of test: functional, cell-based. The essentials:
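HEK-293F cells stably expressing human 5-HT6 receptor. Compounds were tested against 5-HT-stimulated cAMP production, with cAMP read by homogeneous time-resolved fluorescence (HTRF). Antagonism expressed as Imax and IC50. Data are mean ± SEM of three experiments.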
On the technique in general: Cyclic AMP is a second messenger, typically raised through Gs and lowered through Gi signalling.

Test [3] addresses T2, Adrenergic receptor alpha-1 (Rattus norvegicus, UniProt P15823+P23944+P43140).
T2 sequence (P15823 whole entry): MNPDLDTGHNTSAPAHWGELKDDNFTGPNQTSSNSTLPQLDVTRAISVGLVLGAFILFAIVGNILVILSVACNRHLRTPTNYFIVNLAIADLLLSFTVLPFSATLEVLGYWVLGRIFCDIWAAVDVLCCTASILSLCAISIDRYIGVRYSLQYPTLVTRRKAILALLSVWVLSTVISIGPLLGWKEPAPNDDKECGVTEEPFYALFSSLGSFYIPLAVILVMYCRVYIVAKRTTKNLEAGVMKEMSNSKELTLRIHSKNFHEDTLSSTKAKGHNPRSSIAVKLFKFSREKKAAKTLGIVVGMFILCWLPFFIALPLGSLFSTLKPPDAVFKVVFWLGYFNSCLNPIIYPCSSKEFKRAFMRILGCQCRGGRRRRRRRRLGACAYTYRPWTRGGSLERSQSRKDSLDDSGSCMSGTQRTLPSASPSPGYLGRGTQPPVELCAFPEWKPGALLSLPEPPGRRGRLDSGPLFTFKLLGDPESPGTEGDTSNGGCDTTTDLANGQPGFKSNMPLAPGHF
T2 sequence (P23944 whole entry): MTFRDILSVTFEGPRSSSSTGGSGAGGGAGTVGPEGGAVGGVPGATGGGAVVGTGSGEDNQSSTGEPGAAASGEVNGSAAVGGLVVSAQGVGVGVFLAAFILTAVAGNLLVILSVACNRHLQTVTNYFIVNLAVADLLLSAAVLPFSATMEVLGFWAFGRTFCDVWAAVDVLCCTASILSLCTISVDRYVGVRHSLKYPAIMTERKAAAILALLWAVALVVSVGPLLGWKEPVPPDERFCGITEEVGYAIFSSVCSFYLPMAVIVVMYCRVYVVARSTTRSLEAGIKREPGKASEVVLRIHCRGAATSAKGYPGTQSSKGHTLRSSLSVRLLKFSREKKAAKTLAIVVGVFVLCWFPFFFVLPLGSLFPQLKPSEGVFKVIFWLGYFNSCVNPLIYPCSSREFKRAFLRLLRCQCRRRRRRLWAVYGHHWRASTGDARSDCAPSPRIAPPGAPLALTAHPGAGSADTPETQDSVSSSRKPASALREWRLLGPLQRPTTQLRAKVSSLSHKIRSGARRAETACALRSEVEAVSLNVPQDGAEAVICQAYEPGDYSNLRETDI
T2 sequence (P43140 whole entry): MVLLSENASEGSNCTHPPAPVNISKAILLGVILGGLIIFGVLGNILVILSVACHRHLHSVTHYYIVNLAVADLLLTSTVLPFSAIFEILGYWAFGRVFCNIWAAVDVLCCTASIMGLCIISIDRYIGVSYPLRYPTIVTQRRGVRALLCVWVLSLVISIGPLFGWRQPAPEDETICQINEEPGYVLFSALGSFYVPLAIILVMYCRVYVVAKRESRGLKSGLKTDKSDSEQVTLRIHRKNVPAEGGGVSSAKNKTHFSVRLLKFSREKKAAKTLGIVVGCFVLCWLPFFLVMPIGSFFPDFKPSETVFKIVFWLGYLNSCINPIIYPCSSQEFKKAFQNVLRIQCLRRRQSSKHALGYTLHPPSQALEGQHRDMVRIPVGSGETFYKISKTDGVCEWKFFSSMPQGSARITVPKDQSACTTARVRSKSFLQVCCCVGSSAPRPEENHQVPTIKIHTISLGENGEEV
Briefly: Inhibition of rat alpha 1 adrenoceptor.

In test [4] the target is Sodium-dependent serotonin transporter (Homo sapiens, UniProt P31645). The test is described as follows: Inhibition of human SERT.

The structures appear in SMILES notation.

T1 sequence (P50406 whole entry): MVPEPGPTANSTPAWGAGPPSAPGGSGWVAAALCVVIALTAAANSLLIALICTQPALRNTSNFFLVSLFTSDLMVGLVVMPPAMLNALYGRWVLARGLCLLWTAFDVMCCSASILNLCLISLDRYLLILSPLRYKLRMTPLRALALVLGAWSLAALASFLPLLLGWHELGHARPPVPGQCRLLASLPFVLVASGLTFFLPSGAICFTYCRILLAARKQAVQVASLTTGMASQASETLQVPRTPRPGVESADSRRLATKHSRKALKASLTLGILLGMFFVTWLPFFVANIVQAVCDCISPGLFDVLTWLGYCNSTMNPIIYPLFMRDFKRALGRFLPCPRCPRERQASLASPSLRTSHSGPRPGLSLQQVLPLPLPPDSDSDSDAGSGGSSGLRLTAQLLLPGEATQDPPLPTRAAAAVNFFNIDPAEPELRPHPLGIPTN
Sequence of Sodium-dependent serotonin transporter (P31645 whole entry): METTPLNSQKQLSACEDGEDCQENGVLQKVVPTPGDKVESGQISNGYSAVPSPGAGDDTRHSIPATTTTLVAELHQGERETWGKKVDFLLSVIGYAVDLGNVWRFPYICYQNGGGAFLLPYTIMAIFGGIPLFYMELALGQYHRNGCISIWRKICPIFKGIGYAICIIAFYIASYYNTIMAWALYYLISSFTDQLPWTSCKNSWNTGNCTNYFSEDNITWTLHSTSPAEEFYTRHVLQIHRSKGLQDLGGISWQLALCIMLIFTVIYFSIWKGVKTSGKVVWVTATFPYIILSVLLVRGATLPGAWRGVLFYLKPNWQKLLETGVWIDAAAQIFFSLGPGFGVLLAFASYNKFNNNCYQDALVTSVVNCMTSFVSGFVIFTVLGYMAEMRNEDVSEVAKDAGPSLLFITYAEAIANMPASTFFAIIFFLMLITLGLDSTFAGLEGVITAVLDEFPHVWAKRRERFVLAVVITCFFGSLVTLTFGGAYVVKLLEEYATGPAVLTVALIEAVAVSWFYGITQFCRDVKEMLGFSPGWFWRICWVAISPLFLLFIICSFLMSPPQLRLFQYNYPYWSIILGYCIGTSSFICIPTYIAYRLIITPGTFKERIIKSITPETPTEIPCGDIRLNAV

Consider `O=S(=O)(Nc1ccc2c(c1)/C(=N/NC1=NCCN1)CC2)c1c(Cl)nc2sccn12`, for which the inhibition constant (Ki) (commonly the equilibrium dissociation constant of an inhibitor or competing ligand from its target) in test [1] was found to be 2.2 nM. The IC50 (as a rule, the concentration that gives 50% inhibition) was 176 nM in test [2], over 1000 nM in test [3] and over 10000 nM in test [4].
Take `Cl.N=C(N)N/N=C1\CCc2ccc(NS(=O)(=O)c3c(Cl)nc4sccn34)cc21`: in test [1], the Ki came out at 1.2 nM. Moreover, the half-maximal inhibitory concentration (IC50) in test [2] is 96 nM; in test [3], over 1000 nM; in test [4], over 10000 nM.
For `CC1Cc2ccc(NS(=O)(=O)c3c(Cl)nc4sccn34)cc2/C1=N/NC(=N)N.Cl` (racemic), in test [1], the Ki was 1.6 nM. For the same compound, the IC50 in test [2] is 58 nM; in test [3], over 1000 nM; in test [4], over 1000 nM.
